# Measured values from the EternaBench riboswitch data.
# Tested on: MS2 coat protein
# Assay: apparent Kd, MS2 coat protein; higher = weaker binding; RNA-MaP array; FMN 200 µM where present
# Summary of the method: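 Each design was made on Illumina sequencing-chip clusters by stalled E. coli RNA polymerase and titrated with SNAP-549-labelled MS2 coat protein from 0.7 or 1.5 nM, doubling to 3 µM, in the absence and then the presence of constant ligand. The buffer was 100 mM Tris-HCl pH 7.5, 80 mM KCl, 4 mM MgCl2, BSA, DTT, yeast tRNA and Tween-20. The apparent Kd is the median of filtered per-cluster fits of binding curves, with green signal normalised to red-channel RNA signal and control-cluster median Fmax.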
# [1] = designed as: ON switch for flavin mononucleotide, no ligand
# [2] = ligand present: flavin mononucleotide, designed as: ON switch for flavin mononucleotide
# [3] = designed as: OFF switch for flavin mononucleotide, no ligand
# [4] = ligand present: flavin mononucleotide, designed as: OFF switch for flavin mononucleotide
Sequence,apparent Kd [1],apparent Kd [2],apparent Kd [3],apparent Kd [4]
AAAGCAUACCGAGGAUAUUCAUAUAAUAAAUAAACAUGAGGAUCACCCAUGUGGCGAAAGCCUAGGGAGAAGGCGGAAUGCUAA,197 nM,24.6 nM,–,–
AAGGUGCAGGUACAGGAUAUGUUGCUCGUAACAUGAGGAUCACCCAUGUACCUAUGAGAUUAAAUGCAGAAGGGUGCACACCAAA,792 nM,87.5 nM,–,–
UUACUUUUACAGAAGGUUUAAUAAUAUAUAAAAGAAGGAUAUGUAACAUGAGGAUCACCCAUGUUUCACCCACAUGAGGAUCAU,–,–,11.5 nM,9.79 nM
CCUUUGAAGAUCCUGGUUUUCGACAUGAGGAUCACCCAUGUGCAGGAUAUCGUGCCGGUGCUGUGCGAGAAGGGCAGUCUCAGC,–,–,15.1 nM,17.9 nM
CGAUAUAUGAAGGGCAAAGGCCCACAUGAGGAUCACCCAUGUAGAAGGCGAUCCGCAACGCGGAUCGAGGAUAUAUAGUAUACA,–,–,8.45 nM,8.1 nM
UGUGCUAUGUAGAAGGCAGAUCUGAUUCAGAUCUGAGGAUAUACAUGAGGAUCACCCAUGUUAUGCACCAGCACGAGAGUGCAC,–,–,7.89 nM,17.1 nM
GCCUGCUGGCGAGGAUAUUCUGUGCGGUUUCGGCUCGUGUCUGUUACAUGAGGAUCACCCAUGUGGGAGAAGGUGUCUGUGGCC,–,–,7.76 nM,7.28 nM
GUAUUUGAAGUAAGGAUAUGCCUCUGGAAACGGAGGUAGAAGGUACAUGAGGAUCACCCAUGUUUCUCUUUUGG,–,–,16 nM,23.3 nM
GCUACUUAUUUUAAUUAUGAUUUACUAGAAGGUAGAUACAUGAGGAUCACCCAUGUUUAGAGUUCUAAGGAUAUAGUUUUUAGC,8.25 nM,7.24 nM,–,–
GGAAAGCAAGGAUAUGCAAACAAACAAACAAACAAAAGGGAACAUGAGGAUCACCCAUGUAGAAGGUGCAAACA,–,–,40.8 nM,32.5 nM
UAAACACCCUCAUGUACCUGAGGACAUGAGGAUCACCCAUGUGAGGAUAUAGCCAUUAAAUCUAACUAGAAGGUAUAGGAAAUC,–,–,772 nM,612 nM
AGCUAGUGAGGAUAUACGAACAUGUCAAAAGACGUGAAGGGACAUGAGGAUCACCCAUGUAGAAGGCACUAGCA,–,–,41.1 nM,139 nM
GGUUAUUGCAAGGAUAUGCUUUUUUUUGAAAUUGCAGAAGGUGCAACAUGAGGAUCACCCAUGUUGGAUGGGUU,–,–,166 nM,125 nM
GCGCGCGCCGCAGGAUAUGGUUUGUUCGUUGAACCAGAAGGGCGACAUGAGGAUCACCCAUGUACAUGAGGAUCACCCAUGUGC,–,–,59.2 nM,51 nM
GAAAACGCAGAGGAUAUUUCAGAUCCUAGCUGCAAAGAAGGCUGCACAUGAGGAUCACCCAUGUGGUCCUGAAG,–,–,65.1 nM,155 nM
UAAAUGUGAGGAUAUUCGUAGUACACGGAGACGUGUAUUACGGAGAAGGCACAUGAGGAUCACCCAUGUUCCUU,–,–,22.2 nM,166 nM
UGACCCUGGAUGAGUGUUUAGACAUGAGGAUCACCCAUGUCUGAGGAUAUGCGGCAUCAAUAACAGCAGAAGGCAGACUUGGGU,–,–,133 nM,41.2 nM
AGAUAAGUCACAGGAUAUUCCUACAUUAAUAUGGAAGAAGGGUGAGCAUGAUUCGAUACAUGAGGAUCACCCAUGUAUCCGCGA,78.4 nM,19.7 nM,–,–
GCCGUAAAUGUGAGGAUAUACCUAUGGAAACAUAGGUAGAAGGCACAUGAGGAUCACCCAUGUCCUUAAUCGGC,–,–,447 nM,406 nM
UAACAUACAAAUAUACAUGAGGAUCACCCAUGUUUGUUGGGAAGAAGGGUAACUAUAUUACAUAUACAGGAUAUUUAACAUACU,15.1 nM,11.7 nM,–,–
AUUCGACAUGAGGAUCACCCAUGUAAGGAUAUGAUAGUUCUGAUAAGGGCUAGCCUAUUCAGAAGGUACGUGGC,–,–,35.5 nM,31.4 nM
AACAUGGUACAGAAGGGCUAUUUAUUUAAUUAUUAUUUAGAACAGCAUAGCAGGAUAUGUUUAACAUGAGGAUCACCCAUGUAC,71.3 nM,14.7 nM,–,–
GUAUCACGAGGAUAUACAUGAGGAUCACCCAUGUAGAAGCCAUGUGGUGCUCAAGUAUGUAGAAGGCGUGCUCC,–,–,–,33.3 nM
